From PubChem
Rows were chosen to be rich in hits. Some 12% of all compounds tested hit in one or more screens of this group.
Wee1 degr inh: Wee1 degradation inhibitors, primary screen, cell-based, HeLa, Wee1K328M-luciferase, luminescence; reporter increase, % at 5 µM; HeLa Luc-Wee1K328M stability; 100% = proteasome inhibitor MG132 effect; 220,000 compounds, 1.2% hits;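 active = activation above the mean of all tested compounds plus 3 SD, set per screening run, cut at about 8.8% in these data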;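 also: cells exposed to compound for 20 h before luminescence read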
Target sequence (P30291 whole entry K328M): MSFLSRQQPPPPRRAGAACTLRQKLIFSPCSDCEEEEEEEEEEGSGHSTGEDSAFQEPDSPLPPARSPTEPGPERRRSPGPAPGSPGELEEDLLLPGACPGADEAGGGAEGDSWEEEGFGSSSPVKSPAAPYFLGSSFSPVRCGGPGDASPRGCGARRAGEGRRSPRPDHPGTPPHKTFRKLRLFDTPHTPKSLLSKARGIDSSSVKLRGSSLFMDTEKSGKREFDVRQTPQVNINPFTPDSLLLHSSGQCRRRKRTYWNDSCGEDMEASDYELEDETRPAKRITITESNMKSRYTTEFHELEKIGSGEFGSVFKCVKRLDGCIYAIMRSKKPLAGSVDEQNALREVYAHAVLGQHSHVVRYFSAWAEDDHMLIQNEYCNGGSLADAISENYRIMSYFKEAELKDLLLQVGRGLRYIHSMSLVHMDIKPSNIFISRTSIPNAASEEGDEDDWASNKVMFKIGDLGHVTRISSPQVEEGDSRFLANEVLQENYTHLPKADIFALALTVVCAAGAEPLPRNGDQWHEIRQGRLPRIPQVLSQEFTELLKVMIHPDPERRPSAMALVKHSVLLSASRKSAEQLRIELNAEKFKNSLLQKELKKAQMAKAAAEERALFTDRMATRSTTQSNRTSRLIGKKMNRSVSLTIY
PKD1 inh: inhibitors of human PKD1 kinase, biochemical, fluorescence polarization. inhibition, % (no concentration beside the values). AID 797, 2007. PKD1 kinase fluorescence polarization assay. Serine/threonine-protein kinase D1 (Homo sapiens), Q15139. 200,000 compounds, 0.056% hits
L major viab: Leishmania major promastigote growth inhibition, primary screen; Leishmania major promastigotes, resazurin fluorescence viability; inhibition, % at 10 µM; 200,000 compounds, 9% hits;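 also: promastigotes grown with compound for 44 hours at 28 °C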
CHOP inh: inhibitors of CHOP promoter induction, primary screen, cell-based, unfolded protein response, luciferase reporter; CHO-K1 CHOP-promoter luciferase, tunicamycin-induced, 15-18 h; inhibition, % at 10 µM; 220,000 compounds, 3.8% hits; AID 2732, 2010;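 active = compounds that reduced the stress-induced luciferase reporter signal by more than about 70% of percent inhibition, limit read from the data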
Arbovirus anti: antivirals against arbovirus infection, primary screen, cell-based, full library, 10K replicate subset; arbovirus infection cell-based antiviral screen; inhibition, % at 10 µM; 200,000 compounds, 0.37% hits; in the data active = inhibition above about 30%
Rad51 HR inh: human RAD51 strand exchange inhibitors, primary screen, biochemical, fluorescence; DNA repair protein RAD51 homolog 1 (Homo sapiens), Q06609; hRad51 DNA strand exchange, fluorescence dequenching; inhibition, % at 10 µM; 200,000 compounds, 0.085% hits; AID 1385, 2008;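 active = inhibition above 40% at the single screening dose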
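Material: hRad51 filaments on single-stranded DNA; Reagent: Donor/quencher-labelled 47-bp dsDNA substrate; Compound: 10 µM final, single point; Schedule: 37 °C 15-min filament assembly, 30-min compound preincubation, 15-min exchange; Technique: FRET fluorescence, excitation 485 nm, emission 520 nm; Benchmarks: control wells and blank wells on each plate.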
Hits are given with their value; n = inactive; x = no result given. Rule as the data show it, unless noted: active = inhibition above about 50%; inactive = the rest.

SMILES	Wee1 degr inh	PKD1 inh	L major viab	CHOP inh	Arbovirus anti	Rad51 HR inh
Cn1cc(S(=O)(=O)N2CCN(c3cccc(C(F)(F)F)c3)CC2)c(=O)n(C)c1=O	n	n	n	n	n	n
CC(C)CC(=O)Nc1cccc(NC(=O)c2ccccc2Cl)c1	n	n	59	n	n	n
Cc1ccc2oc(=O)c3cnn(CC(=O)Nc4cc(-c5cccc(F)c5)no4)c3c2c1	n	n	n	96	n	n
O=C(c1cc(-c2ccco2)nc2ccccc12)N1CCN(c2ccc(F)cc2)CC1	n	n	67	n	n	n
CCOC(=O)c1sc(NC(=O)CSc2nnnn2-c2ccc(C)c(C)c2)nc1C	n	n	n	93	n	n
Cc1cccc(CN2CCCC(C(=O)N3CCc4ccccc4C3)C2)c1 (stereo unspecified)	n	n	95.4	n	n	n
CN1C/C(=C/c2cccnc2)C(=O)/C(=C/c2cccnc2)C1	n	n	100	81	n	x
Cc1ccc(OCC(=O)NNC(=S)NC(=O)C(C)(C)C)c(Br)c1	n	n	n	92	n	n
NS(=O)(=O)c1ccc(NC(=O)COC(=O)c2cnccn2)cc1	n	n	n	n	n	n
O=C(NC(CO)C(O)c1ccc([N+](=O)[O-])cc1)C(Cl)Cl (stereo unspecified)	n	n	n	n	n	n
C/C(=N\NC(=O)c1nn(C)cc1Br)c1cccc(NC(=O)c2ccncc2)c1	n	n	63	n	n	n
Cc1ccccc1NC(=S)NCCc1ccccc1	n	n	n	n	n	x
COC(=O)[C@@]1(Cc2ccc(F)cc2)[C@H]2c3cc(C(=O)N4CCCC4)n(CCc4ccc(O)c(O)c4)c3C[C@H]2CN1C(=O)c1ccccc1	n	n	100.1	n	n	x
CCCCCCCC[n+]1c(C)n(-c2ccccc2)c2ccc(NC(C)=O)cc21	n	n	99	n	n	n
Cc1csc2c(N3CCN(C(=O)Nc4ccc(OC(F)(F)F)cc4)CC3)ncnc12	n	x	x	n	x	n
O=C(CN1CCNCC1)Nc1ccc(Oc2ccccc2)cc1	n	n	n	n	n	n
COc1ccccc1C(=O)N/C(=C\c1ccc(Br)cc1)C(=O)N1CCCC1	n	x	x	n	x	n
Cc1ccc(O)c(NC(=O)C2CC(c3c(F)cccc3Cl)=NO2)c1 (stereo unspecified)	n	n	n	n	n	n
CCO[C@@H]1OC(C(=O)NC2CC2)=C[C@H](c2coc3ccccc3c2=O)[C@H]1CCCO	x	x	x	x	x	n
O=C(O)CC(Sc1n[nH]c(=S)s1)C(=O)O (stereo unspecified)	n	x	x	n	x	n
Cc1ccc(S(=O)(=O)c2cnc3cc(C)nn3c2N)cc1	n	n	n	n	n	n
O=C(COC(=O)CNC(=O)c1ccccc1F)Nc1cccnc1Cl	n	n	n	n	n	n
CC(C)Cn1c(-c2cccs2)nc2nc3ccccc3nc21	n	n	n	n	n	n
Cc1cc(C=C2C(=O)c3ccccc3C2=O)c(C)n1-c1ccccc1	n	n	n	84	n	n
CCN(CC)CCNc1nc2c(c(=O)[nH]c(=O)n2C)n1CC(O)COc1ccc(Cl)cc1Cl (stereo unspecified)	n	n	92	n	n	n
SMILES	Wee1 degr inh	PKD1 inh	L major viab	CHOP inh	Arbovirus anti	Rad51 HR inh
COC(=O)C1=C(C)NC(C)=C(C(=O)OC)C1C(=O)OC(C)C(=O)c1ccccc1 (stereo unspecified)	n	n	n	n	n	n
CCOc1cc(/C=N/NC(N)=O)cc(Br)c1OCc1ccccc1F	n	n	n	n	n	x
CN1c2ccccc2C(C)(C)C12C=Nc1c(cc(N3CCOCC3)c3ccccc13)O2 (stereo unspecified)	n	n	n	n	n	x
Cc1ccc2cc(C3CC(c4ccco4)=NN3S(=O)(=O)c3ccccc3)c(Cl)nc2c1 (stereo unspecified)	n	n	n	n	37	n
CCOc1ccc(-c2c[n+]3c(n2-c2ccccc2)CCCCC3)cc1	n	n	100	n	n	n
CCc1ccc2c(c1)CCCN2C(=O)c1ccccc1C(=O)O	n	n	99	n	n	n
CC(C)CNC(C(=O)Nc1ccc([N+](=O)[O-])cc1Br)c1ccccc1 (stereo unspecified)	n	n	79	n	n	n
Cc1cccc(NC(=O)CCC(=O)Nc2nnc(C(F)(F)F)s2)c1	n	x	x	n	x	x
COc1ccc(N2CCN(C(CNC(=O)C3CCCCC3)c3cccnc3)CC2)cc1 (stereo unspecified)	n	n	87	x	n	n
CCN(Cc1ccccc1)C(=O)CS(=O)(=O)c1ccccc1	n	n	n	n	n	n
O=C(C1CCN(S(=O)(=O)c2cccc3cccnc23)CC1)N1CCN(c2ccc(Cl)cc2)CC1	n	n	51.9	x	n	n
COc1ccc(CN(C)C(=O)COC(=O)c2c(-c3ccccc3Cl)noc2C)cc1	n	n	n	n	n	n
O=c1[nH]c(N/N=C/c2ccc(O)cc2)nc2ccccc12	n	n	n	n	n	x
O=C1Nc2ccccc2C12OCC(COc1ccc(Cl)cc1)O2 (stereo unspecified)	n	n	n	80	n	n
COC(=O)NCC(c1cccnc1)N1CCN(c2ccccc2OC)CC1 (stereo unspecified)	n	n	69.8	n	n	n
O=C(CCCCCNc1nc(=S)[nH]c2ccccc12)NCCc1ccc(Cl)cc1	n	n	n	83	n	n
CCOC(=O)c1c(-c2ccncc2)csc1N	n	n	n	n	n	n
c1ccc2c3c([nH]c2c1)C(C1CCCCC1)N(Cc1ncc[nH]1)CC3 (stereo unspecified)	n	n	n	n	n	n
CC(=O)c1sc(C(=O)O)c(-c2ccco2)c1-c1ccco1	n	x	x	n	x	n
COc1ccc2oc(-c3ccccc3)c(C(N)=O)c2c1	n	n	n	n	n	n
O=C(N/N=C/c1cccc(Cl)c1Cl)Nc1ccccc1	n	n	n	71	n	n
COc1ccc(C(=O)C2CCCN(Cc3ccc4nonc4c3)C2)cc1OC (stereo unspecified)	n	n	89	n	n	n
O=C(COC(=O)CC1CC2CCC1C2)NC(=O)NCc1ccco1 (stereo unspecified)	n	n	n	81.8	n	n
COc1ccc(Br)cc1/C=C/C(=O)Nc1c(C)cccc1C	n	n	62	n	n	n
Cc1cc2nc(CCN(Cc3cccnc3)C(=S)Nc3ccccc3)[nH]c2cc1C	n	n	90.6	n	n	n
SMILES	Wee1 degr inh	PKD1 inh	L major viab	CHOP inh	Arbovirus anti	Rad51 HR inh
NC(=O)c1cc2ccncc2c2ccccc12	n	x	x	n	x	n
CC1CC(C)CN(CC(C)(C)NS(=O)(=O)c2ccccc2)C1 (stereo unspecified)	n	n	89	n	n	n
O=C(COc1ccc(C(=O)c2ccccc2)cc1)NC1CCCCC1	n	n	53	n	n	n
CCC(C)(C)n1nnnc1C(c1cc2ccc(OC)cc2[nH]c1=O)N1CCc2ccccc2C1 (stereo unspecified)	n	n	100	n	n	n
CCN1CCCC1CNCc1cc(OC)c(OC)c(OC)c1 (stereo unspecified)	n	n	n	n	n	n
CCOC(=O)c1c(C)[nH]c(C(=O)COC(=O)/C=C/c2ccc(OCC#N)c(OC)c2)c1C	n	n	n	n	n	n
